According to ChEMBL document CHEMBL1165969, “Synthesis and cytotoxicity of novel indirubin-5-carboxamides” (Bioorg Med Chem, 2010):
In brackets after ≈: the same amount, converted by molar mass.

Experiments:
[1] = Solubility in water by spectrophotometry; type: physicochemical
[2] = Antiproliferative activity against human LXFL 529L cells after 3 days by sulforhodamine B assay; type: functional, cell-based
How it was run: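 Cells kept at 37 °C in humidified 5% CO2 in RPMI 1640 with 10% heat-inactivated FBS, penicillin (100 units/mL) and streptomycin, and checked for mycoplasma. Seeded, grown 24 h, then exposed to drug for 3 days in serum-containing medium. Fixed with 50% TCA solution for 1 h at 4 °C, stained with 0.4% SRB, dye eluted in 10 mM Tris pH 10.5, read at 570 nm. Growth expressed as % T/C; IC50 derived.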

Row | Compound | solubility [1] [µg/mL] | IC50 ([2]; Homo sapiens, LXFL 529L, 72 h) [µM] | IC50 ([2]; lxfl 529l) [µM]
1 | O=C1Nc2ccc(C(=O)N(CCO)CCO)cc2/C1=C1/Nc2ccccc2/C1=N\OCC(O)CO (configuration not stated) | 21 (≈ 43.5 µM) | 43 | 
2 | C[N+]1(C)CCN(C(=O)c2ccc3c(c2)/C(=C2/Nc4ccccc4C2=O)C(=O)N3)CC1.[I-] | 2450 | 2.5 | 
3 | CN(C)CCNC(=O)c1ccc2c(c1)/C(=C1/Nc3ccccc3C1=O)C(=O)N2 | 13 (≈ 34.5 µM) | 2.3 | 
4 | CN(CC[N+](C)(C)C)C(=O)c1ccc2c(c1)/C(=C1/Nc3ccccc3C1=O)C(=O)N2.[I-] | 1600 | 5.7 | 
5 | CN(C)CCN(C)C(=O)c1ccc2c(c1)/C(=C1/Nc3ccccc3/C1=N\OCCO[C@@H]1O[C@H](CO)[C@@H](O)[C@H](O)[C@H]1O)C(=O)N2 | > 380 | > 10 | 
6 | O=C1Nc2ccc(C(=O)NCCO)cc2/C1=C1/Nc2ccccc2/C1=N\O | 179 (≈ 491 µM) | 4.5 | 
7 | O=C1Nc2ccc(C(=O)O)cc2/C1=C1/Nc2ccccc2C1=O | 41 (≈ 134 µM) | 7 | 
8 | CN(C)c1ccc(NC(=O)c2ccc3c(c2)/C(=C2/Nc4ccccc4C2=O)C(=O)N3)cc1 | 580 (≈ 1370 µM) | 1.2 | 
9 | O=C1Nc2ccccc2/C1=C1/Nc2ccccc2C1=O [INDIRUBIN] |  | 10 | 
10 | O=C1Nc2ccc(C(=O)NC[C@H](O)[C@@H](O)[C@H](O)[C@H](O)CO)cc2/C1=C1/Nc2ccccc2C1=O | 21.6 (≈ 46 µM) | > 30 | 
11 | CN(C)CCN(C)C(=O)c1ccc2c(c1)/C(=C1/Nc3ccccc3/C1=N\O)C(=O)N2 | 6400 (≈ 15800 µM) | 2.2 | 
12 | CN1CCN(CCNC(=O)c2ccc3c(c2)/C(=C2/Nc4ccccc4C2=O)C(=O)N3)CC1 | 700 (≈ 1620 µM) | 7.8 | 
13 | COS(=O)(=O)[O-].C[N+](C)(C)CCNC(=O)c1ccc2c(c1)/C(=C1/Nc3ccccc3C1=O)C(=O)N2 | 53000 | 8.6 | 
14 | CN1CCN(C(=O)c2ccc3c(c2)/C(=C2/Nc4ccccc4C2=O)C(=O)N3)CC1 | 1000 (≈ 2570 µM) | 3.9 | 
15 | CN1CCN(CCNC(=O)c2ccc3c(c2)/C(=C2/Nc4ccccc4C2=O)C(=O)N3)CC1.Cl | > 2000 |  | 6
16 | CN(C)CCN(C)C(=O)c1ccc2c(c1)/C(=C1/Nc3ccccc3C1=O)C(=O)N2 | 35.4 (≈ 90.7 µM) | 5.4 | 
17 | COc1ccc2c(c1)/C(=C1/Nc3ccccc3/C1=N\OCCO[C@@H]1O[C@H](CO)[C@@H](O)[C@H](O)[C@H]1O)C(=O)N2 | 42 (≈ 81.8 µM) | 0.5 | 
18 | O=C1Nc2ccc(C(=O)N3CCNCC3)cc2/C1=C1/Nc2ccccc2C1=O | 4.2 (≈ 11.2 µM) | 3.2 | 
19 | COS(=O)(=O)[O-].C[N+]1(C)CCN(C(=O)c2ccc3c(c2)/C(=C2/Nc4ccccc4C2=O)C(=O)N3)CC1 | 60000 |  | 3.5
20 | O=C1Nc2ccc(C(=O)Nc3cccnc3)cc2/C1=C1/Nc2ccccc2C1=O | 55.5 (≈ 145 µM) | > 10 | 
21 | O=C1Nc2ccc(C(=O)N(CCO)CCO)cc2/C1=C1/Nc2ccccc2C1=O | 6.8 (≈ 17.3 µM) | 4.7 | 
22 | O=C1Nc2ccc(C(=O)N(CCO)CCO)cc2/C1=C1/Nc2ccccc2/C1=N\O | 523 (≈ 1280 µM) | 5.9 | 
23 | CN1CCN(c2ccc(NC(=O)c3ccc4c(c3)/C(=C3/Nc5ccccc5/C3=N\O)C(=O)N4)cc2)CC1 | 1600 (≈ 3240 µM) | 4.2 | 
24 | O=C1Nc2ccc(C(=O)NCCO)cc2/C1=C1/Nc2ccccc2C1=O | 9.5 (≈ 27.2 µM) | 9.2 | 
